From ChEMBL document CHEMBL4334552, “Discovery of BMS-986260, a Potent, Selective, and Orally Bioavailable TGFβR1 Inhibitor as an Immuno-oncology Agent” (ACS Med Chem Lett, 2020) come the findings set out here.

A short description of data set [1]: Half life in mouse liver microsomes in presence of NADPH. In kind it is ADME, Microsome. Background: Liver microsomes are vesicles of endoplasmic reticulum, rich in cytochrome P450 enzymes.
The nature of data set [2]: Protein binding in mouse serum assessed as unbound fraction. The class given is ADME, cell-free.
The target of data set [3] is T1, Cytochrome P450 2C8 (Homo sapiens, UniProt P10632).
T1 sequence (P10632 whole entry): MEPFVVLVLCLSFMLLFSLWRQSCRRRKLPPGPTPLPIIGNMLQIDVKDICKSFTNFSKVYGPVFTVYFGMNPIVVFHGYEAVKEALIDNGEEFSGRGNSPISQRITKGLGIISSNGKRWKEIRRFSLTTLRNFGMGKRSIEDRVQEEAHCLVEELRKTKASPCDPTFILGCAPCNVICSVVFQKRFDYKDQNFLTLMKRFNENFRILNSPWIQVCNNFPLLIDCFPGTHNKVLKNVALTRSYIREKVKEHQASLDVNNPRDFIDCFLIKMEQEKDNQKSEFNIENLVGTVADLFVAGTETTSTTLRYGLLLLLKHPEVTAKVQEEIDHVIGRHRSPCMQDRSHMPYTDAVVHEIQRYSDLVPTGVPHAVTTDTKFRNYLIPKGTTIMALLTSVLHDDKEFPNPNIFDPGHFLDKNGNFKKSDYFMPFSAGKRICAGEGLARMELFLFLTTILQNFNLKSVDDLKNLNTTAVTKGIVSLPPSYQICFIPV
Put plainly: Inhibition of recombinant CYP2C8 (unknown origin). The class given is ADME.

In data set [4] the target is T2, TGF-beta receptor type-1 (Mus musculus, UniProt Q64729).
T2 sequence (Q64729 whole entry): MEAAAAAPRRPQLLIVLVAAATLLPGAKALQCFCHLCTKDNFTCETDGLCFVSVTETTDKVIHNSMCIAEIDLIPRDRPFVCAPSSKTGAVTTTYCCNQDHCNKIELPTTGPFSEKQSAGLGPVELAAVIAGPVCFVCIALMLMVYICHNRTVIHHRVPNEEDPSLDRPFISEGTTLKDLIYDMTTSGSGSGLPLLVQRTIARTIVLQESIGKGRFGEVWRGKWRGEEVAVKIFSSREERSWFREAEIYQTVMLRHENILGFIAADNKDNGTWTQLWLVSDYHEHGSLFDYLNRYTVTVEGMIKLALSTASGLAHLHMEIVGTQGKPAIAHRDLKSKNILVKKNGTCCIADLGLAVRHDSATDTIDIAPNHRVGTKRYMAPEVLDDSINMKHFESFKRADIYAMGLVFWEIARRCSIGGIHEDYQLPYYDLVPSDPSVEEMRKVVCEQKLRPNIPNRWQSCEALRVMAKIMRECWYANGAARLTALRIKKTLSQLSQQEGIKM
Put plainly: Inhibition of TGFbetaR1 in TGFbeta-stimulated mouse NIH3T3 cells assessed as reduction in SMAD3 phosphorylation. The class given is cell-based.

Data set [5] in a line: Protein binding in rat serum assessed as unbound fraction. The class given is ADME, cell-free.
Data set [6] is described as follows: Tmax in Sprague Dawley rat at 10 mg/kg, po. In kind it is ADME, organism-based. The settings on record: in vivo. A digest of the protocol: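 Male Sprague–Dawley rats (n = 3) received a PEG400 solution iv at 5 mg/kg and po at 10 mg/kg.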
Data set [7] concerns the target Phosphodiesterase 4 (Homo sapiens, UniProt P27815+Q08499+Q07343+Q08493). Put plainly: Inhibition of PDE4 (unknown origin) by HTRF assay. In kind it is protein assay. (TR-FRET usually uses a lanthanide donor and a delayed reading to cut background.)
Data set [8] addresses Cytochrome P450 2D6 (Homo sapiens, UniProt P10635). The experiment in a line: Inhibition of recombinant CYP2D6 (unknown origin). The class given is ADME.
Data set [9] deals with Cytochrome P450 2C9 (Homo sapiens, UniProt P11712). The experiment in a line: Inhibition of recombinant CYP2C9 (unknown origin). In kind it is ADME.
Sequence of Cytochrome P450 2C9 (P11712 whole entry): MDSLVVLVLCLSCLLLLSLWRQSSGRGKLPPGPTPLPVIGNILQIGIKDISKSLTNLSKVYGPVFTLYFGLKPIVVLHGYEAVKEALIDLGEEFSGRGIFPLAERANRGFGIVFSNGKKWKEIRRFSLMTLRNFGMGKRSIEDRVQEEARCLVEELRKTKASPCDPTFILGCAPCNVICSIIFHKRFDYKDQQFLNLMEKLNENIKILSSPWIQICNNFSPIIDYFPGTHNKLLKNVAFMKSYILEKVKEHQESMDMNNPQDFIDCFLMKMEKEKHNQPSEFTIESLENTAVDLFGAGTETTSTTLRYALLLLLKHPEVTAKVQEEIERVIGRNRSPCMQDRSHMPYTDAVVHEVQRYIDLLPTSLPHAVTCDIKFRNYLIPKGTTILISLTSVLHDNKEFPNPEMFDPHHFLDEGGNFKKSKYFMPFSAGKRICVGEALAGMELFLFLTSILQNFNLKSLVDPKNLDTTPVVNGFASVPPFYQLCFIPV
The nature of data set [10]: Half life in Balb/C mouse at 5 mg/kg, iv. In kind it is ADME, organism-based. The following applies: in vivo. The method in brief:
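Male Balb/C mice (n = 3) dosed iv at 5 mg/kg in the same PK study as a 10 mg/kg oral arm. Vehicle was 70% 25 mM acetate buffer pH 4.0, 5% ethanol, 25% PEG 400. Half-life was taken from the iv arm.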

The nature of data set [11]: Total AUC in Beagle dog at 5 mg/kg, po. In kind it is ADME, organism-based, Canis lupus familiaris. Also on record: dose 5 mg/kg, route oral, time AUCmax. The following applies: in vivo. A digest of the protocol: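 Male Beagle dogs (n = 2) were pretreated with pentagastrin and dosed iv at 1 mg/kg and po at 5 mg/kg. The oral vehicle was 5% ethanol, 45% PEG400 and 50% 25 mM acetate buffer pH 4.0. The iv vehicle was 5:45:50 EtOH/PEG400/saline at 1 mL/kg.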

Data set [12] can be described thus: Cardiovascular toxicity in rat 1 mg/kg, po dosed every 3 days on and 4 days off treatment regime for 1 month. The following applies: in vivo. The class given is organism-based.
For data set [13], the system named is MC-38. Put plainly: Antitumour activity against mouse MC38 cells allografted in C57Bl/6 mouse assessed as reduction in tumour growth at 3.75 to 15 mg/kg, po qd for 28 days cotreated with anti-PD1 at 10 mg/kg, ip every 4 days for 3 doses by digital caliper analysis. In kind it is functional, organism-based. A digest of the protocol:
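C57/BL6 mice received 0.1 mL of MC38 cells (1 × 10^7 cells/mL) subcutaneously in the right flank. Mice were randomized at about 100 mm3, typically day 5. Oral dosing was once daily for 28 days at 3.75, 7.5 or 15 mg/kg. Anti-PD-1 was given at 10 mg/kg IP every 4 days for three doses. Isotype IgG1 MOPC-21 served as control on the same schedule.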

Data set [14] concerns the target T3, TGF-beta receptor type-1 (Homo sapiens, UniProt P36897).
T3 sequence (P36897 whole entry): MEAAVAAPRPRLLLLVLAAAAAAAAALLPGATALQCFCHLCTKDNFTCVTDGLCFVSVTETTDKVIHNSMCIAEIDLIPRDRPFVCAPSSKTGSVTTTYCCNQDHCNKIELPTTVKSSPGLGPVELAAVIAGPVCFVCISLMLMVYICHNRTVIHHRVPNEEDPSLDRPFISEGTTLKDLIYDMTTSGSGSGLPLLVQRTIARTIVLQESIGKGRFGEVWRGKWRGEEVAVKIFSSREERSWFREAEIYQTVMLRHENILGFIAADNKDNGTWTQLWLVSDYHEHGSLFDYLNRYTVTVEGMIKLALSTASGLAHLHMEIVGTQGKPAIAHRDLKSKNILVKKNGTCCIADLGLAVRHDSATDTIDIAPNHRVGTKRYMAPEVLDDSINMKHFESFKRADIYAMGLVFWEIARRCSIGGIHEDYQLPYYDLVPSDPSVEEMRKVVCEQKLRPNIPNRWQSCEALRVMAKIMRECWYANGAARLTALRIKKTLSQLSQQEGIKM
The experiment in a line: Inhibition of TGFBR1 in human biochemical assay assessed as apparent inhibition constant. The following applies: read-out: Ki(app).

For data set [15], the system named is MC-38. Put plainly: Antitumour activity against mouse MC38 cells allografted in C57Bl/6 mouse assessed as reduction in tumour growth at 3.75 mg/kg, po dosed every 3 days on and 4 days off treatment regime and cotreated with anti-PD1 at 10 mg/kg, ip every 4 days for 3 doses by digital caliper analysis. In kind it is functional, organism-based. The method in brief: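 MC38 cells (0.1 mL at 1 × 10^7 cells/mL) were implanted subcutaneously in the right flank of C57/BL6 mice. Randomization was at about 100 mm3, typically day 5. Oral dosing ran 3 days on, 4 days off, over 28 days. Anti-PD-1 was given at 10 mg/kg IP every 4 days for three doses, with isotype MOPC-21 IgG1 as control on the same schedule.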

Data set [16] has as its target Cytochrome P450 3A4 (Homo sapiens, UniProt P08684). Put plainly: Inhibition of recombinant CYP3A4 (unknown origin). In kind it is ADME.

Active and inactive are the calls of the source.

Sequence of Cytochrome P450 3A4 (P08684 whole entry): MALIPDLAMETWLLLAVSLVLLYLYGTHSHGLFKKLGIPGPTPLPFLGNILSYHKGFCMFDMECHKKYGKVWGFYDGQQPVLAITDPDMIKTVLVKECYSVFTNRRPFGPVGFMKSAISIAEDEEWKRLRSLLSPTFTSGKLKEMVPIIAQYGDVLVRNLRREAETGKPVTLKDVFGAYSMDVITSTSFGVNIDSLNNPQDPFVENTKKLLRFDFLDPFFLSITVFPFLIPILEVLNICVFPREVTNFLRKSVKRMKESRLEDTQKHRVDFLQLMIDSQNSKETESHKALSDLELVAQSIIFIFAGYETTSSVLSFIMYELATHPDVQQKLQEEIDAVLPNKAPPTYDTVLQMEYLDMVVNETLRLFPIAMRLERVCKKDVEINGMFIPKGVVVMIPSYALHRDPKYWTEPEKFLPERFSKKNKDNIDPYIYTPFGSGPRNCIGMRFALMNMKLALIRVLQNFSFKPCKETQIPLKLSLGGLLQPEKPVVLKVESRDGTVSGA
Sequence of Cytochrome P450 2D6 (P10635 whole entry): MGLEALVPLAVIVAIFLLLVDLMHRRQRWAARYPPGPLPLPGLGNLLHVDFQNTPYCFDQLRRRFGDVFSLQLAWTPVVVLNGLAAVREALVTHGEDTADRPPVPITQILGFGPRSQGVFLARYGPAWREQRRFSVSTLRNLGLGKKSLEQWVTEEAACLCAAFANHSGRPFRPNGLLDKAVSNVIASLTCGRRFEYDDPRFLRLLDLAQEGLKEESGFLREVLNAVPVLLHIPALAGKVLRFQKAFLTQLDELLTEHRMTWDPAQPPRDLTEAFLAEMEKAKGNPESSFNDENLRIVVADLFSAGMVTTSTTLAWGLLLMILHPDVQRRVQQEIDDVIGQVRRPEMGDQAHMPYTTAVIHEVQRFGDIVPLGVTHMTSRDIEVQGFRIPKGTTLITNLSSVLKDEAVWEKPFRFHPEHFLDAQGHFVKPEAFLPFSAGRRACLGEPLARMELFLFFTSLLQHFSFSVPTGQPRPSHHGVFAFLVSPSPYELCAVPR

Turning to `N#Cc1cnc2ccc(-c3c(-c4ccc(F)c(Cl)c4)ncn3CCO)nn12`, the half-life in [1] was 0.467 h; in data set [10], 9.1 h. The unbound share (fraction unbound) in data set [2] was 0.12; in data set [5], 0.1. The half-inhibitory concentration (IC50) in data set [3] is more than 20 µM; in [4] it was 0.05 µM; in [7] it was 11 µM; in data set [8] it was more than 20 µM; in data set [9], more than 20 µM; in [16], more than 20 µM. For the same compound, the time to peak (Tmax) in [6] came out at 1.1 h. The compound also had an AUC in [11] of 35 µM·h. For the same compound, the Activity entry in [12] is recorded as “Non-Toxic”. The inhibition result in data set [13] and in data set [15] was “Active” throughout. Further, in data set [14], the Ki was found to be 0.0008 µM.

For orientation: half-life means the time needed for the level to fall by half in the phase considered. The fraction unbound is the share of the substance not bound to proteins or other matrix. As usually defined, the IC50 is the concentration that inhibits the measured activity by half. The Tmax is the time at which the peak concentration occurs. For orientation: AUC means concentration integrated over time. Low values mean less exposure, high ones more exposure.
